Converted amounts (≈) assume the structure as drawn.
Columns and labels:
[1] = Metabolic stability in rat liver S9 fraction assessed as compound remaining at 3 uM measured at 60 mins by LC-MS/MS analysis; format: ADME, subcellular; settings: read-out: Stability
[2] = Metabolic stability in human liver S9 fraction assessed as compound remaining at 3 uM measured at 60 mins by LC-MS/MS analysis; format: ADME, subcellular; settings: read-out: Stability
[3] = Metabolic stability in rat liver microsome assessed as compound remaining at 3 uM measured at 30 mins in presence of NADPH by LC-MS/MS analysis; format: ADME; settings: liver microsomes, read-out: Stability
In short: (§1)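 Liver microsomes at 0.3 mg/mL with 1 mM NADPH in 200 mM phosphate buffer plus 2 mM MgCl2, pH 7.4, at 37 °C. Substrate 3 µM, incubated 30 min, triplicate. Percent remaining measured by LC-MS/MS.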

[4] = Metabolic stability in human liver microsome assessed as compound remaining at 3 uM measured at 30 mins in presence of NADPH by LC-MS/MS analysis; format: ADME; settings: liver microsomes, read-out: Stability; in short: as §1
[5] = Octanol/water distribution coefficient, logD of the compound at pH 7.4 sonicated for 30 mins followed by 24 hrs shaking; format: physicochemical
In short: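 Octanol/pH 7.4 0.1 M potassium phosphate partition. Sample at 1000 uM from 10 mM DMSO stock, 10% DMSO final. Sonicated 30 min, then shaken 24 h at 750 rpm at room temperature. Plate centrifuged 3600 rpm for 30 min.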

[6] = Kinetic solubility of compound incubated for 24 hrs; format: physicochemical; settings: for Kinetic_solubility: 24 h
In short: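 10 mM DMSO stock diluted into buffer to 200 µM final, 2% DMSO, run in duplicate. Buffers were pH 7.4 0.1 M potassium phosphate, pH 2.2, 6.8 and 5. Shaken 24 h at room temperature in a filter plate, then filtered by positive pressure. Single-point calibration against DMSO standards.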

[7] = system: Onchocerca gutturosa; experiment: Anti-filarial activity against Onchocerca gutturosa adult worms assessed as reduction in worm motility measured every 24 hrs for 5 days by olympus inverted microscopic analysis; format: functional, organism-based
In short: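 Adult worm motility read every 24 h, ending at 120 h. Serial 1-in-4 drug dilutions run to the activity endpoint. EC50 for motility reduction given as geomean, n=2.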

[8] = system: Onchocerca volvulus; experiment: Antiparasitic activity against Onchocerca volvulus L5 assessed as reduction in motility at 1 uM; parameters: scale not given: the % may be the effect or the level left
[9] = Mutagenicity in Salmonella typhimurium TA1535 in absence of liver S9 fraction by AMES test; format: toxicity; settings: salmonella enterica subsp. enterica serovar typhimurium
[10] = Mutagenicity in Escherichia coli WP2 uvrA in absence of liver S9 fraction by AMES test; format: toxicity
[11] = Mutagenicity in Salmonella typhimurium TA98 in absence of liver S9 fraction by AMES test; format: toxicity; settings: salmonella enterica subsp. enterica serovar typhimurium
[12] = Mutagenicity in Salmonella typhimurium TA1535 in presence of liver S9 fraction by AMES test; format: toxicity, subcellular; settings: salmonella enterica subsp. enterica serovar typhimurium
[13] = Mutagenicity in Salmonella typhimurium TA97 in presence of liver S9 fraction by AMES test; format: toxicity, subcellular; settings: salmonella enterica subsp. enterica serovar typhimurium
[14] = Mutagenicity in Salmonella typhimurium TA98 in presence of liver S9 fraction by AMES test; format: toxicity, subcellular; settings: salmonella enterica subsp. enterica serovar typhimurium
[15] = Mutagenicity in Salmonella typhimurium TA100 in absence of liver S9 fraction by AMES test; format: toxicity; settings: salmonella enterica subsp. enterica serovar typhimurium
[16] = Mutagenicity in Salmonella typhimurium TA97 in absence of liver S9 fraction by AMES test; format: toxicity; settings: salmonella enterica subsp. enterica serovar typhimurium
[17] = Mutagenicity in Escherichia coli WP2 uvrA in presence of liver S9 fraction by AMES test; format: toxicity, subcellular
[18] = Mutagenicity in Salmonella typhimurium TA100 in presence of liver S9 fraction by AMES test; format: toxicity, subcellular; settings: salmonella enterica subsp. enterica serovar typhimurium
[19] = system: P-glycoprotein (human); experiment: Efflux ratio of apparent permeability in MDCK-II cells expressing human P-glycoprotein gene at 10 uM measured at 2 hrs by LC-MS/MS analysis; format: ADME, cell-based, Canis lupus familiaris; settings: dog, MDCK-MDR1
[20] = Metabolic stability in mouse liver microsome assessed as compound remaining at 3 uM measured at 30 mins in presence of NADPH by LC-MS/MS analysis; format: ADME; settings: liver microsomes, read-out: Stability; in short: as §1
[21] = system: Litomosoides sigmodontis; experiment: Antiparasitic activity against Litomosoides sigmodontis infected in BALB/c mouse assessed as reduction in worm burden at 10 mg/kg, po qd administered for 7 days; format: functional; parameters: scale not given: the % may be the effect or the level left; settings: time 7 day
[22] = system: Litomosoides sigmodontis; experiment: Antiparasitic activity against Litomosoides sigmodontis infected in BALB/c mouse assessed as reduction in worm burden at 30 mg/kg, sc BID administered for 7 days; format: functional; parameters: scale not given: the % may be the effect or the level left; settings: time 7 day
[23] = system: Litomosoides sigmodontis; experiment: Antiparasitic activity against Litomosoides sigmodontis infected in BALB/c mouse assessed as reduction in worm burden at 30 mg/kg, po BID administered for 6 days; format: functional; parameters: scale not given: the % may be the effect or the level left; settings: time 6 day
[24] = system: Litomosoides sigmodontis; experiment: Antiparasitic activity against Litomosoides sigmodontis infected in BALB/c mouse assessed as reduction in worm burden at 30 mg/kg, po BID administered for 7 days; format: functional; parameters: scale not given: the % may be the effect or the level left; settings: time 7 day
[25] = system: Litomosoides sigmodontis; experiment: Antiparasitic activity against Litomosoides sigmodontis infected in BALB/c mouse assessed as reduction in worm burden at 30 mg/kg, po TID administered for 5 days; format: functional; parameters: scale not given: the % may be the effect or the level left; settings: time 5 day

remaining at 1 h, 3 µM [1] | remaining at 1 h, 3 µM [2] | Structure (SMILES) | also measured
51% | 59% | COc1ccc(Nc2nc(-c3ccccn3)cs2)nc1 | –
73% | 86% | CNc1cccnc1Nc1nc(-c2ccc(OC(C)C)cn2)ns1 | –
– | – | CC(C)Oc1cnc(-c2nsc(Nc3ncccc3C(C)C)n2)cc1C(F)(F)F | remaining at 0.5 h, 3 µM [3]: 96%; remaining at 0.5 h, 3 µM [4]: 97%
61% | 86% | Cc1cccnc1-c1nsc(Nc2ccc(N3CCCC3)cn2)n1 | logD at 24.5 h [5]: 2.65; solubility kinetic at 24 h ([6]; read-out: Kinetic_solubility): 2.17 µM (≈ 0.734 µg/mL); EC50 [7]: 40 nM
– | – | Cc1cccnc1Nc1nc(-c2cc(C(=O)N(C)C)c(OC(C)C)cn2)ns1 | remaining at 0.5 h, 3 µM [3]: 90%; remaining at 0.5 h, 3 µM [4]: 91%
78% | 65% | Cc1cccnc1Nc1nc(-c2cc(C#N)ccn2)ns1 | –
61% | 56% | Cc1ccnc(-c2nsc(Nc3ncccc3C(F)(F)F)n2)c1 | –
32% | 52% | Cc1cccnc1Nc1nc(-c2ccc(OC3CCN(C4CC4)CC3(F)F)cn2)ns1 (stereo not drawn) | –
78% | 39% | CC(C)c1cccnc1Nc1nc(-c2ccc(OC3CC3)cn2)ns1 | Activity [8]: 100%; Kinetic_solubility [6]: 0.2 µM
79% | 86% | CC(C)Oc1ccc(-c2nsc(Nc3ncccc3N(C)C)n2)nc1 | Activity [9]: Non-Toxic; Activity [10]: Non-Toxic; Activity [11]: Non-Toxic; Activity [12]: Non-Toxic; Activity [13]: Non-Toxic; Activity [8]: 100%; Activity [14]: Non-Toxic; Activity [15]: Non-Toxic; Activity [16]: Non-Toxic; Activity [17]: Non-Toxic; Activity [18]: Non-Toxic
– | – | CC(=O)N(C)c1cc(C(F)(F)F)cnc1Nc1nc(-c2ccc(OC(C)C)cn2)ns1 | efflux ratio at 2 h, 10 µM [19]: 4.1
– | – | Cc1cccnc1Nc1nnc(-c2ccc(OC3CCOCC3)cn2)o1 | remaining at 0.5 h, 3 µM [3]: 39%; remaining at 0.5 h, 3 µM [4]: 83%
83% | 83% | c1ccc(Nc2nc(-c3ccccn3)ns2)nc1 | –
61% | 76% | Cc1cccnc1Nc1nc(-c2ccc(OC3CC3)cn2)ns1 | Activity [8]: 100%
60% | 79% | Cc1cccnc1N(c1nc(-c2ccc(OC(C)C)cn2)ns1)C(C)C | –
– | – | Cc1cccnc1Nc1nsc(-c2ccc(OC3CCOCC3)cn2)n1 | remaining at 0.5 h, 3 µM [3]: 89%; remaining at 0.5 h, 3 µM [4]: 77%
– | – | Cc1cccnc1Nc1nnc(-c2ccc(OC3CCOCC3)cn2)s1 | remaining at 0.5 h, 3 µM [3]: 89%; remaining at 0.5 h, 3 µM [4]: 100%
81% | 78% | Cc1cccnc1Nc1nc(-c2cc(C3CCN(C)CC3)ccn2)ns1 | –
– | – | Cc1cccnc1Nc1nc(-c2ncc(OC(C)C)cn2)ns1 | remaining at 0.5 h, 3 µM [3]: 90%; remaining at 0.5 h, 3 µM [4]: 96%
4% | 32% | CC(C)Oc1ccc(-c2nsc(N(C)c3ncccc3C(C)C)n2)nc1 | –
73% | 66% | Cc1cccnc1Nc1nc(-c2ccc(C#N)cn2)ns1 | –
– | – | CC(C)Oc1cnc(-c2nsc(Nc3ncccc3N3CCCC3=O)n2)cc1C(F)(F)F | efflux ratio at 2 h, 10 µM [19]: 3.9
8% | 100% | CC(C)Oc1cc(-c2nsc(Nc3ncccc3N(C)C)n2)ncc1C(F)(F)F | –
93% | 100% | CC(C)c1cnc(Nc2nc(-c3ncccc3OC3CC3)ns2)cc1C(F)(F)F | –
– | – | Cc1cccnc1Nc1n[nH]c(-c2ccc(OC3CCOCC3)cn2)n1 | remaining at 0.5 h, 3 µM [20]: 70%; remaining at 0.5 h, 3 µM [4]: 92%

remaining at 1 h, 3 µM [1] | remaining at 1 h, 3 µM [2] | Structure (SMILES) | also measured
94% | 97% | Cc1cccnc1Nc1nc(-c2ccc(C(=O)N(C)C)cn2)ns1 | –
100% | 100% | COc1cccnc1Nc1nc(-c2ccc(OC(C)C)cn2)ns1 | –
100% | 100% | Cc1cccnc1Nc1nc(-c2ccc(OC(C)C)cn2)ns1 | Activity [21]: 58.8%
– | – | CC(=O)N(C)c1cccnc1Nc1nc(-c2cc(C(F)(F)F)c(OC(C)C)cn2)ns1 | efflux ratio at 2 h, 10 µM [19]: 4.5
100% | 100% | CC(C)Oc1ccc(-c2nsc(Nc3cc(C(F)(F)F)c(C(C)C)cn3)n2)nc1 | –
82% | 84% | Cc1cccnc1Nc1nc(-c2ccc(OC3CCOCC3)cn2)ns1 | –
53% | 58% | Cc1cccnc1Nc1nc(-c2ccc(OC3CC4(C3)CN(C3CC3)C4)cn2)ns1 | –
99% | 88% | CN1CCC(Oc2ccc(Nc3nc(-c4ccccn4)ns3)nc2)CC1 | –
76% | 83% | Cc1cccnc1Nc1nc(-c2ccc(OC3CCN(C4CC4)CC3)cn2)ns1 | Activity [22]: 85.5%
27% | 45% | CC(C)c1ccnc(-c2nsc(Nc3ncccc3C(F)(F)F)n2)c1 | –
– | – | CC(C)Oc1cnc(-c2nsc(Nc3ncccc3N(C)C(=O)C3CC3)n2)cc1C(F)(F)F | efflux ratio at 2 h, 10 µM [19]: 2.2
91% | 100% | CN(C)c1cccnc1Nc1nc(-c2ccc(OC3CC3)cn2)ns1 | Activity [8]: 100%
78% | 89% | Cc1cccnc1Nc1nc(-c2cc(C(=O)N(C)C)ccn2)ns1 | –
82% | 99% | CC(C)Oc1ccc(-c2nsc(Nc3ncccc3C(C)C)n2)nc1 | Activity [24]: 58.8%
– | – | CC(C)Oc1ccc(-c2nsc(Nc3ncccc3C(N)=O)n2)nc1 | efflux ratio at 2 h, 10 µM [19]: 4.6
– | – | CC(C)Oc1cnc(-c2nsc(Nc3ncccc3N(C)C)n2)cc1C(F)(F)F | remaining at 0.5 h, 3 µM [3]: 93%; remaining at 0.5 h, 3 µM [4]: 98%
70% | 72% | COc1cccnc1Nc1nc(-c2cc(C)ccn2)ns1 | –
74% | 81% | Cc1cccnc1Nc1nc(-c2cnc(OC(C)C)cn2)ns1 | –
– | – | CC(=O)N(C)c1cc(C(F)(F)F)cnc1Nc1nc(-c2cc(C(C)C)ccn2)ns1 | efflux ratio at 2 h, 10 µM [19]: 8.4
– | – | CC(=O)N(C)c1cc(C(F)(F)F)cnc1Nc1nc(-c2cc(OC(C)C)ccn2)ns1 | efflux ratio at 2 h, 10 µM [19]: 15.2; Kinetic_solubility [6]: 0.4 µM
81% | 96% | Cc1cccnc1N(C)c1nc(-c2ccc(OC(C)C)cn2)ns1 | –
– | – | CC(C)Oc1ccc(-c2nsc(Nc3ncccc3C(=O)N(C)C)n2)nc1 | efflux ratio at 2 h, 10 µM [19]: 11
– | – | COc1ccc(Nc2nc(-c3ccccn3)ns2)nc1 | remaining at 0.5 h, 3 µM [3]: 78%; Activity [25]: 50.1%; remaining at 0.5 h, 3 µM [4]: 90%
85% | 98% | Cc1cccnc1Nc1nc(-c2ccc(OC3CCOCC3)cn2)no1 | –
84% | 100% | Cc1cccnc1Nc1nc(-c2cc(C#N)c(OC(C)C)cn2)ns1 | –

Structure (SMILES) | remaining at 1 h, 3 µM [1] | remaining at 1 h, 3 µM [2] | also measured
CC(C)c1ccnc(-c2nsc(Nc3cc(C(F)(F)F)ccn3)n2)c1 | 45% | 65% | Activity [23]: 46%

Reference: ChEMBL document CHEMBL5137098, “Discovery of Substituted Di(pyridin-2-yl)-1,2,4-thiadiazol-5-amines as Novel Macrofilaricidal Compounds for the Treatment of Human Filarial Infections” (J Med Chem, 2022)
